Bioassay records as filed in PubChem.
This is one part of a sample in which hits are shown more often than they occur.
L major viab = Leishmania major promastigote growth inhibition, primary screen | Leishmania major promastigotes, resazurin fluorescence viability | inhibition, % at 10 µM | hit rate 9% among 200,000; in the data active = inhibition above about 50%;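 also: promastigotes grown with compound for 44 hours at 28 °C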
Dynein cargo inh = inhibitors of GR-EGFP nuclear translocation, primary screen, dynein cargo transport inhibitor project, imaging, high-content, 3617.4 mouse cells. test concentration mostly 20 µM; stimulated with dexamethasone, 1 µM; hits give low values. z-score, hits read low. hit rate 0.47% among 220,000. AID 1381, 2008;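 active = plate z-score of nuclear minus cytoplasmic receptor signal below a set negative limit, without overly bright fluorescence or cell loss, cut at about -3.5 in these data, passing the limit was not always enough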;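 also: z-score of nuclear minus cytoplasmic ring GR-EGFP intensity difference per well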
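Buffer or medium: tet-free, stripped-serum medium; Also added: dexamethasone, 1.0 µM final; Technique: high-content fluorescence imaging after fixation; Times: 48 h induction, 1 h compound, 30 min dex at 37 °C; Read-out: per-cell GR-EGFP intensity, nucleus versus surrounding cytoplasmic ring, well-averaged.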
T cruzi inh = inhibitors of intracellular T. cruzi growth, primary screen, luminescence, NIH3T3 host cells; hit rate 1.4% among 300,000; T. cruzi beta-gal in NIH3T3, 90 h; AID 1885, 2009; inhibition, % (concentration not given with the values);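 active = mean inhibition across valid replicates above about 55%, limit read from the data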;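 also: signal also drops with host cell toxicity which is not excluded here; 0% = plate median of DMSO wells and 100% = zero luminescence signal; higher percent means less beta-gal luminescence so fewer parasites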
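Material: NIH/3T3 host cells with β-galactosidase reporter T. cruzi; Input: 5,000 host fibroblasts per well; Medium: DMEM, 2% fetal bovine serum; Compound: 50 nL DMSO compound solution per well; Schedule: 3 h host attachment, then at least 90 h co-culture; Detection: luminescent β-galactosidase signal after 60 min lysis.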
CHOP inh = inhibitors of CHOP promoter induction, primary screen, cell-based, unfolded protein response, luciferase reporter. CHO-K1 CHOP-promoter luciferase, tunicamycin-induced, 15-18 h. inhibition, % at 10 µM. hit rate 3.8% among 220,000. AID 2732, 2010;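 active = compounds that reduced the stress-induced luciferase reporter signal by more than about 70% of percent inhibition, limit read from the data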;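 also: 0% = tunicamycin plus vehicle and 100% = wells without tunicamycin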
UPR CHOP act = activators of apoptotic CHOP UPR arm, primary screen, cell-based, CHO-CHOP luciferase reporter, luminescence, uHTS. UPR activation; percent of tunicamycin response over DMSO baseline. hit rate 0.34% among 330,000. AID 449763, 2010. activation, % at 10 µM;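 active = at 10 µM dose, activation of 40% or more, normalized to positive control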;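 also: 100% = tunicamycin at 10 µg/mL and 0% = DMSO alone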
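Assay system: CHO cells with stable CHOP pathway luciferase reporter; Buffer or medium: F12 plus 10% serum; Times: 16-18 h cell attachment, then 6 h compound exposure, 37 °C; Signal: luciferase luminescence; Read-out basis: percent activation relative to tunicamycin control; Control set: tunicamycin high control, DMSO low control.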
XBP1 UPR activ = activators of adaptive XBP1 UPR arm, primary screen, cell-based, CHO-XBP1 luciferase reporter, luminescence, uHTS. IRE1-XBP1 UPR activation; percent of tunicamycin response, DMSO as zero. activation, % at 20 µM. hit rate 0.33% among 330,000;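 active = versus positive control, 20 µM dose yields 30% or more activation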;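 also: 100% = tunicamycin at 10 µg/mL and 0% = DMSO only wells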
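incubation = overnight seeding at 37 °C, 6 h compound treatment at 37 °C | assay system = CHO-XBP1 cells stably carrying IRE1-XBP1-driven luciferase reporter | input = 1000 cells per well | detection = luciferase luminescence | dosing = single point, 20 µM final compound, 1% DMSO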
* = called active by the depositor; · = not tested or not shown.

SMILES	L major viab	Dynein cargo inh	T cruzi inh	CHOP inh	UPR CHOP act	XBP1 UPR activ
COc1ccc(S(=O)(=O)N(C)CC(=O)Nc2ccc(C(F)(F)F)cc2)cc1Cl	0	1.9	9	81*	-1	-1
CCC(=O)n1nc(-c2ccccc2)nc1NCc1ccccc1	-4	2.9	-3	93*	2	4
O=C(NC(=S)N1CCN(c2ccc(C(F)(F)F)cc2[N+](=O)[O-])CC1)c1cccs1	34	-1.2	13	8	-2	0
COc1ccc2[nH]c(=O)c(-c3noc(-c4ccccc4)n3)cc2c1	45	-0.53	23	88*	2	9
CCn1c(CCNC(=O)c2ccc(OC)cc2)nnc1SCC(=O)Nc1ccccc1F	-5	-0.38	2	-7	2	0
CCc1noc(C)c1C(=O)Nc1nc(-c2ccc(Cl)cc2Cl)cs1	46	0.13	-7	73*	-2	-1
CCOC(=O)c1cccc(NC(=O)Cn2cc3c(n2)CCC(C)C3)c1 (configuration not stated)	-4	0.53	-7	83*	-2	1
Cc1cc(C)cc(NC(=S)NCCSc2ccc(Cl)cc2)c1	16	-1	51	88*	-2	-1
O=C(NC1CCSc2ccccc21)c1ccc(F)c(S(=O)(=O)N2CCOCC2)c1 (configuration not stated)	·	·	6	·	-1	-3
CC(C)(C)NC(=O)C(c1ccc(-c2ccccc2)cc1)N(C[C@H]1CC[C@@H]([C@@H]2CC[C@H](CO)O2)O1)C(=O)c1ccc(C(C)(C)C)cc1 (some centres not stated)	·	·	·	·	7	11
CN(C(=O)c1nn(C)c2c1CS(=O)(=O)c1ccccc1-2)c1cccc(Cl)c1	·	·	-4	·	0	-3
Cc1cc(=O)c2ccc3ccccc3c2[nH]1	54*	2.5	1	15	-1	1
COC(CNC(=O)c1ccc(N2CCC3(CC2)OCCO3)c([N+](=O)[O-])c1)OC	60*	0.72	-8	11	1	0
Cc1ccc(NC(=O)CSCC(=O)Nc2cccc3ncccc23)cc1	·	·	33	·	-1	1
CSc1sc(C(=O)N(C)C)c2c1S(=O)(=O)N(C)c1ccccc1-2	·	-0.45	-3	-3	-1	-2
CCOC(=O)CSc1nnc2n(Cc3ccccc3)c(=O)c3c4c(sc3n12)CCC4	7	1.6	·	25	·	·
O=C(C1=C[C@@H](c2ccc3c(c2)OCO3)C[C@@H](OCCCCO)O1)N1CCN(Cc2ccc3c(c2)OCO3)CC1	23	0.029	3	20	2	-1
Oc1[nH]c2c(Cl)cc(Cl)cc2c1N=NC(=S)NCC1CCCO1 (configuration not stated)	98*	0.63	44	15	19	0
Cc1cccc(C)c1NC(=O)C(C)c1ccc(-c2ccccc2)c(F)c1 (configuration not stated)	100*	1.4	13	45	-1	-3
CCN(CC)S(=O)(=O)c1ccc2c(c1)nc(CCC(=O)Nc1ccccc1Cc1ccccc1)n2CC	86*	0.11	51	8	0	3
Cc1ccccc1NC(=O)Cc1nc(CSc2nnc(-c3ccc4c(c3)OCO4)o2)cs1	86*	-0.66	31	50	5	1
COc1ccccc1CNC(=O)COC(=O)c1ccccc1-c1ccccc1	·	·	4	·	0	-2
CNC(=S)SCCOc1ccccc1	·	-0.37	4	15	4	-1
CC(C)[C@H](NC(=O)c1ccccc1)C(=O)Nc1cccc(S(=O)(=O)N2CCOCC2)c1	·	·	·	·	3	-1
CCN(c1cccc(C)c1)S(=O)(=O)c1cn(CC(=O)OC)c2ccc([N+](=O)[O-])cc12	·	·	-14	·	1	-7
SMILES	L major viab	Dynein cargo inh	T cruzi inh	CHOP inh	UPR CHOP act	XBP1 UPR activ
CC1CC(C)CN(S(=O)(=O)CCNC(=O)c2ccc3c(c2)OCO3)C1 (configuration not stated)	·	·	1	·	1	1
OCC1NC[C@@H](O)C(O)[C@@H]1O (some centres not stated)	·	·	·	16	·	·
O=C(CN(c1ccc(F)cc1)S(=O)(=O)c1ccc2c(c1)OCCO2)Nc1ccccc1	80*	-0.78	11	-12	1	-1
CC(C)CC(NC(=O)/C(=C/c1ccco1)NC(=O)c1ccc(Br)o1)C(=O)O (configuration not stated)	·	·	-6	·	1	-1
Cc1cc(CN(C)C(=O)c2cc(COc3ccc(F)cc3Cl)on2)n[nH]1	-7	-1.5	-15	5	3	1
Cc1cc(C)c2c(CC(=O)NN(C)C)coc2c1	-6	-0.56	1	9	0	0
Cc1cc(C)c(S(=O)(=O)N2CCN(CCN3C(=O)c4cccc5cccc(c45)C3=O)CC2)cc1[N+](=O)[O-]	53*	1	·	18	·	·
CCN(CC)S(=O)(=O)c1cccc(-c2n[nH]c(=S)n2/N=C/c2ccc(Br)cc2)c1	-13	-0.47	15	90*	-1	1
CN1CCN(c2ccccc2NC(=O)c2ccc(N3CCCC3)c([N+](=O)[O-])c2)CC1	65*	-0.49	45	8	1	2
COc1ccc(-n2nnc3c(=O)n(CC(=O)N4CCCc5ccccc54)cnc32)cc1	43	0.19	-7	·	1	0
CC(=O)c1cccc(NC(=O)COc2ccc3oc(=O)cc(C)c3c2)c1	·	·	-12	·	0	-2
O=C(N/N=C1\CCCc2ccccc21)c1ccccc1[N+](=O)[O-]	100*	-0.056	0	17	1	2
Cc1csc(=O)n1CCC(=O)N(C)Cc1c(F)cccc1Cl	·	·	·	·	0	-1
O=C(COC(=O)[C@H](Cc1c[nH]c2ccccc12)NC(=O)c1ccc(Cl)cc1)Nc1ccc2c(c1)OCO2	100*	1.5	-10	82*	4	7
Oc1ccc(F)c2cccnc12	8	-0.47	-9	72*	5	6
CCCCC(c1nnnn1CC1CCCO1)N1CCN(c2cccc(C)c2C)CC1 (configuration not stated)	56*	-0.93	33	1	1	-3
CCOC(=O)c1cc2c(=O)n3cccc(C)c3nc2n(Cc2ccco2)c1=NC(=O)c1cccnc1	86*	-0.14	·	0	·	·
Cc1ccc(NC(=O)c2ccc(NS(=O)(=O)c3ccc4[nH]c(=O)[nH]c4c3)cc2)nc1	·	·	-2	·	1	0
COCCNCCOc1ccccc1-c1ccccc1	85*	0.97	-2	3	-1	0
